Key:
Canis familiaris = experiment: Diuretic activity was measured after oral administration in conscious water loaded dogs at 20 mg/kg after 1 hr; assay type: functional, Canis lupus familiaris, Urine
In short: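 Male mongrel dogs (20–25 kg) were given 20 mL/kg tap water by gavage about 15 h before drug, with water ad libitum overnight. On the test day they received 4 mL/kg tap water hourly for 7 h, and the bladder was emptied at each interval. Drug was gavaged in the 4 mL/kg water load after the third urine sample, with Tween 80 added when it was poorly soluble. Urinary Na+ was measured by flame photometry as the mean excretory rate (μequiv/kg) per interval per animal. Each dog was its own control, using the hour before dosing.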

Mus musculus [1] = experiment: The diuretic activity was measured after oral administration in saline loaded mice at 64 mg/kg after 5 hr; assay type: functional, Urine
In short: (§1)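 Mice were dosed orally with drug in 1% saline at 10 mL/kg, at 4 or 64 mg/kg, alongside a vehicle control. There were 10 mice per group, housed 5 per metabolic cage. Pooled urine was analysed for sodium by flame photometry and expressed as mean mequiv/kg/5 h.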

Mus musculus [2] = experiment: The diuretic activity was measured after oral administration in saline loaded mice at 4 mg/kg after 5 hr; assay type: functional, Urine; in short: as §1

| SMILES | Oral diuretic activity (Canis familiaris) | Oral diuretic activity (Mus musculus [1]) | Oral diuretic activity (Mus musculus [2]) |
| --- | --- | --- | --- |
| Cc1cccc(-c2noc3c(Cl)c(OCC(=O)O)ccc23)c1C | 219.9 u equiv of [Na+] kg-1 hr-1 | 0.02 m equiv [Na+] 5hr-1kg-1 | – |
| O=C(O)COc1ccc2c(-c3ccc(Cl)cc3)noc2c1Cl | 41.2 u equiv of [Na+] kg-1 hr-1 | 0.5 m equiv [Na+] 5hr-1kg-1 | 0.5 m equiv [Na+] 5hr-1kg-1 |
| O=C(O)COc1c(Cl)cc2c(-c3ccccc3F)noc2c1Cl | 85.7 u equiv of [Na+] kg-1 hr-1 | 0.41 m equiv [Na+] 5hr-1kg-1 | – |
| CCOC(=O)COc1ccc2c(-c3ccccc3F)noc2c1Cl | 39.1 u equiv of [Na+] kg-1 hr-1 | 1.48 m equiv [Na+] 5hr-1kg-1 | – |
| O=C(O)COc1ccc2c(-c3cccs3)noc2c1Cl | 77.5 u equiv of [Na+] kg-1 hr-1 | 1 m equiv [Na+] 5hr-1kg-1 | 0.4 m equiv [Na+] 5hr-1kg-1 |
| O=C(O)COc1ccc2c(-c3ccc4ccccc4c3)noc2c1Cl | 53.3 u equiv of [Na+] kg-1 hr-1 | 1.1 m equiv [Na+] 5hr-1kg-1 | 1.2 m equiv [Na+] 5hr-1kg-1 |
| Cc1ccccc1-c1noc2c(Cl)c(OCC(=O)O)ccc12 | 66.9 u equiv of [Na+] kg-1 hr-1 | 1.76 m equiv [Na+] 5hr-1kg-1 | 0.02 m equiv [Na+] 5hr-1kg-1 |
| O=C(O)COc1ccc2c(-c3ccccc3F)noc2c1 | 33.6 u equiv of [Na+] kg-1 hr-1 | 2.89 m equiv [Na+] 5hr-1kg-1 | – |
| O=C(O)COc1cc2onc(-c3ccccc3F)c2cc1Cl | 49.8 u equiv of [Na+] kg-1 hr-1 | 0.2 m equiv [Na+] 5hr-1kg-1 | 0.6 m equiv [Na+] 5hr-1kg-1 |
| O=C(O)COc1ccc2c(-c3ccccn3)noc2c1Cl | 61.2 u equiv of [Na+] kg-1 hr-1 | 1 m equiv [Na+] 5hr-1kg-1 | 0.5 m equiv [Na+] 5hr-1kg-1 |
| O=C(O)COc1ccc2c(-c3ccccc3F)noc2c1I | 617.3 u equiv of [Na+] kg-1 hr-1 | 3.41 m equiv [Na+] 5hr-1kg-1 | 0.07 m equiv [Na+] 5hr-1kg-1 |
| O=C(O)COc1cc2onc(-c3ccccc3F)c2cc1Br | – | 0.28 m equiv [Na+] 5hr-1kg-1 | 0.47 m equiv [Na+] 5hr-1kg-1 |
| O=C(O)COc1ccc2c(-c3cccc(F)c3F)noc2c1Cl | 80 u equiv of [Na+] kg-1 hr-1 | 5.8 m equiv [Na+] 5hr-1kg-1 | – |
| O=C(O)COc1ccc2c(-c3ccco3)noc2c1Cl | 199 u equiv of [Na+] kg-1 hr-1 | 0.6 m equiv [Na+] 5hr-1kg-1 | – |
| O=C(O)COc1ccc2c(-c3ccccc3Cl)noc2c1Cl | 48.2 u equiv of [Na+] kg-1 hr-1 | 9.1 m equiv [Na+] 5hr-1kg-1 | 0.6 m equiv [Na+] 5hr-1kg-1 |
| O=C(O)COc1ccc2c(-c3ccoc3)noc2c1Cl | 293 u equiv of [Na+] kg-1 hr-1 | 2.1 m equiv [Na+] 5hr-1kg-1 | 0.6 m equiv [Na+] 5hr-1kg-1 |
| Cc1ccc(-c2noc3c(Cl)c(OCC(=O)O)ccc23)cc1 | 29.3 u equiv of [Na+] kg-1 hr-1 | 0.6 m equiv [Na+] 5hr-1kg-1 | 0.8 m equiv [Na+] 5hr-1kg-1 |
| Cc1ccc(-c2noc3c(Cl)c(OCC(=O)O)ccc23)s1 | 122.4 u equiv of [Na+] kg-1 hr-1 | 0.5 m equiv [Na+] 5hr-1kg-1 | – |
| Cc1ccsc1-c1noc2c(Cl)c(OCC(=O)O)ccc12 | 97.7 u equiv of [Na+] kg-1 hr-1 | 0.7 m equiv [Na+] 5hr-1kg-1 | – |
| O=C(O)COc1ccc2c(-c3ccccc3)noc2c1Cl | 47.5 u equiv of [Na+] kg-1 hr-1 | 1.7 m equiv [Na+] 5hr-1kg-1 | 0.8 m equiv [Na+] 5hr-1kg-1 |
